The list is not random: actives were taken first. Their share in the collection is about 1.4%.
Calpain2 inh: inhibitors of pig calpain II, primary screen, biochemical, fluorogenic peptide substrate, 1536-well; purified calpain II, 30 min; inhibition, % at 16 µM; 220,000 tested, 0.37% active; AID 1236, 2008;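 active = inhibition above about 50%, limit read from the data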
FXIIa inh 1536: human FXIIa protease inhibitors, primary screen, biochemical, 1536-well. 220,000 tested, 0.3% active. Coagulation factor XII (Homo sapiens), P00748. purified FXIIa, Boc-QGR-AMC fluorogenic substrate, 2 h. AID 800, 2007. inhibition, % at 5 µM; in the data active = inhibition above about 40%;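 also: 0% = enzyme with no compound and 100% = blank without enzyme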
Target sequence (P00748 20-372 limits assumed): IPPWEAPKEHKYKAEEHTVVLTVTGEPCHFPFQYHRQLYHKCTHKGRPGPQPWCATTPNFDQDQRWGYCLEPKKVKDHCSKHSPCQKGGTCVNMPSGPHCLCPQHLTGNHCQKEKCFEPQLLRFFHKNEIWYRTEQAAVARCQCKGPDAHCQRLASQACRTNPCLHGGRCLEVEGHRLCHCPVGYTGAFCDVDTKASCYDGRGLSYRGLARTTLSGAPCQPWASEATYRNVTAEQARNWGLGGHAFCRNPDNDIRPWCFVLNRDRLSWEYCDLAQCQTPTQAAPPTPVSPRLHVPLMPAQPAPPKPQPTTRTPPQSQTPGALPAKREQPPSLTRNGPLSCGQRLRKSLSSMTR
Target sequence (P00748 373-615 limits assumed): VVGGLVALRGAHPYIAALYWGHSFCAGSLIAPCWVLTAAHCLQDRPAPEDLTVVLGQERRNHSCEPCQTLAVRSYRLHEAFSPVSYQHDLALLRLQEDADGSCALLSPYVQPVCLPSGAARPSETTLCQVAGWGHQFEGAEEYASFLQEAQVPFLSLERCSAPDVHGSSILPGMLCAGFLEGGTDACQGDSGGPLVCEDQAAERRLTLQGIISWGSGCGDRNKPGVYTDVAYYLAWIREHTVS
hK5 inh: human KLK5 protease inhibitors, primary screen, biochemical, 1536-well. AID 873, 2007. 210,000 tested, 0.59% active. recombinant hK5, fluorogenic AMC substrate cleavage. inhibition, % at 5 µM. Kallikrein-5 (Homo sapiens), Q9Y337;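 active = inhibition of 40% or more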;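 also: 0% = enzyme controls without compound and 100% = no-enzyme blanks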
thrombin 1536: human alpha-thrombin inhibitors, primary screen, counter-screen for coagulation protease inhibitor project, biochemical, 1536-well, fluorogenic AMC substrate; AID 1046, 2008; Boc-VPR-AMC fluorogenic substrate cleavage; 220,000 tested, 0.26% active; inhibition, % at 5 µM; Prothrombin (Homo sapiens), P00734;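 active = inhibition at or above 40%; inactive = inhibition below 40%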;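 also: 0% = enzyme with no compound and 100% = wells without enzyme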
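Material: Human alpha-thrombin protein | Buffer or medium: pH 7.5 Tris-saline with Tween 20 | Reagent: Boc-VPR-AMC substrate, 15 µM final | Schedule: Reaction at ambient temperature | Detection: AMC fluorescence at 355 nm excitation and 460 nm emission | Evaluation: Percent inhibition scaled between no-compound controls and no-enzyme blanks | Controls: no-compound enzyme wells and no-enzyme blanks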
FXIa inh 1536: human FXIa protease inhibitors, primary screen, biochemical, 1536-well | Coagulation factor XI (Homo sapiens), P03951 | purified FXIa, Boc-Glu-Ala-Arg-AMC fluorogenic substrate | inhibition, % at 5 µM | 220,000 tested, 0.14% active;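 active = inhibition of at least 40%; inactive = inhibition below 40%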;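 also: fluorescence of freed AMC excited at 355 nm; 0% = enzyme without compound and 100% = no enzyme blank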
* hit, by the source's call; . = no result shown.

SMILES | Calpain2 inh | FXIIa inh 1536 | hK5 inh | thrombin 1536 | FXIa inh 1536
CCC(C)NC(=O)CN(c1cc(Cl)cc(Cl)c1)S(C)(=O)=O (stereo unspecified) | -35.3 | 11.2 | 5.1 | -4.7 | 1.4
Cc1ccc(S(=O)(=O)ON2C(=O)c3cccc4cccc(c34)C2=O)cc1 | -155.2 | -4.3 | -18.4 | -9.5 | -2.6
CSc1ccc(C(=O)/C=C/c2ccc(N)cc2)cc1 | 30.0 | 5.9 | 69.3* | 22.0 | 16.8
COc1ccc(N(CC(=O)Nc2ccc3c(c2)OCCO3)S(=O)(=O)c2c(C)nn(C)c2C)cc1 | 2.2 | 45.7* | 31.0 | 26.5 | 20.9
COc1ccccc1N(CC(O)COc1ccccc1C)S(=O)(=O)c1ccccc1 (stereo unspecified) | 1.9 | 8.5 | -9.1 | -0.5 | -14.7
COc1ccc(NC(=O)C2CCCCN2S(=O)(=O)c2ccc(F)cc2)c(OC)c1 (stereo unspecified) | 12.3 | 22.7 | 40.8* | 10.6 | 1.0
COc1ccc(NC(=O)Cn2cnc3sc(C)c(S(=O)(=O)N4CCOCC4)c3c2=O)c(OC)c1 | 11.6 | 1.6 | . | -7.1 | -3.9
CC(C)CNS(=O)(=O)c1ccc(CCC(=O)Nc2cc(Cl)ccc2Oc2ccccc2)cc1 | 71.2* | -2.2 | -3.5 | -5.5 | -9.1
COc1ccccc1-n1c([S-])c(C(=O)Nc2ccccc2C(F)(F)F)[n+]2ccc(C(=O)NCCO)cc12 | 68.7* | 9.8 | 1.8 | -2.1 | 6.6
Cc1ccc(S(=O)(=O)CCC(=O)OCC(=O)Nc2ncc(Cl)cc2Cl)cc1 | -9.7 | 14.2 | -9.2 | 5.1 | 4.5
COc1ccc(N2C(=S)N=C(Nc3ccccc3)C23CCCCC3)cc1 | -13.3 | 10.1 | 0.7 | 101.1* | -2.1
Cc1nn(C)c(C)c1/C=C(/C(=O)C(C)C)n1cncn1 | 12.3 | 24.6 | 40.0* | 6.8 | 41.6*
Cc1cccc(Cn2ccc(NC(=O)c3ccc4c(c3)OCO4)n2)c1 | 21.9 | 8.1 | -11.1 | 5.3 | -3.6
Cc1cc(N(C)C)c(C#N)c(NCc2ccccc2)n1 | 0.8 | 27.0 | 64.4* | 18.9 | 3.2
CC(C)Cn1c(N)c(C(=O)COC(=O)c2ccc(Cl)cc2)c(=O)n(C)c1=O | 81.2* | 2.4 | -2.0 | -7.9 | -1.8
COC(=O)c1nc(NC(=O)C(C)C)n[nH]1 | 25.7 | 15.6 | 13.4 | 35.0 | -9.2
Cc1ccccc1NNC(=O)C(=O)NNc1ccccc1C | 13.0 | 34.3 | 50.2* | 18.0 | 16.1
COc1cc(/C=C/c2nc3ccc([N+](=O)[O-])cc3s2)ccc1OCC(=O)O | -2.4 | 7.3 | 2.9 | -1.5 | 1.9
COc1cc(SC)ccc1C(=O)OC(C)C(=O)NC1CCCC1 (stereo unspecified) | -36.6 | 10.7 | 11.7 | -7.2 | 2.6
Cc1cccc(N2C(=O)CS/C2=N\NC(=O)c2ccc(Br)cc2)c1C | 27.3 | 13.8 | 56.6* | 23.4 | 24.9
CCOc1ccc(C(=O)NC(=S)N(Cc2ccccc2)Cc2ccccc2)cc1 | 7.8 | -8.1 | 0.1 | -4.4 | -5.1
Cn1c(SCC(=O)c2ccccc2)nnc1-c1cccc(N)c1 | 11.1 | 106.2* | 60.5* | 5.9 | 15.2
CCc1ccc(N(C(C)=O)c2nc(CCl)cs2)cc1 | 12.9 | 23.8 | 88.0* | 12.1 | 29.6
COc1ccc(N2C(=O)N(Cc3ccc(C)cc3)c3ccccc3S2(=O)=O)cc1 | 50.2* | 8.7 | -6.1 | -8.6 | -1.8
O=C(O)c1ccccc1C(=O)NCc1cccnc1 | 9.5 | 14.6 | 7.1 | 2.3 | 1.4
SMILES | Calpain2 inh | FXIIa inh 1536 | hK5 inh | thrombin 1536 | FXIa inh 1536
O=c1c(Cl)c(Cl)cnn1Cc1ccc(F)cc1 | 25.9 | 51.9* | 27.9 | 21.7 | 38.2
CCOC(=O)/C(C)=C1\NC(C)(C)Cc2ccccc21 | 2.4 | 64.7* | 39.8 | -2.4 | 5.4
O=P(CCCCCCCCCP(=O)(c1ccccc1)c1ccccc1)(c1ccccc1)c1ccccc1 | 56.5* | -1.4 | -27.2 | -9.2 | -3.4
COc1ccc(NC(=O)C2CCCCN2S(=O)(=O)c2ccc(F)cc2)cc1 (stereo unspecified) | 19.2 | 17.6 | 53.4* | 17.8 | 3.6
O=C(Nc1cc(=O)c2ccccc2o1)N1CCOCC1 | -120.8 | -7.0 | -11.1 | -4.5 | 9.4
Cc1ccc(C2CC(c3cccs3)=NN2C(=O)c2ccco2)o1 (stereo unspecified) | 51.4* | -4.4 | -23.2 | 0.2 | 0.6
CN(C)C(/C=C/Nc1cccc(Br)c1)=C(C#N)C#N | 12.2 | 15.2 | . | -0.9 | 5.6
